# From PubChem BioAssay
# An excerpt weighted towards active compounds, which were near 4% of everything screened.
# TAAR1 ag: human TAAR1 agonists, primary screen, Fluo-8 calcium fluorescence, CHO RD-HGA16 cells | activation, % at 3 µM | 360,000 compounds, 0.99% hits | vehicle wells 0%, saturating PEA agonist 100%;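 active = activation above the mean activation of all test compounds in the run plus 3 SD, cut at about 38% in these data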
#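 Assay system – CHO-derived RD-HGA16 cells with stable Gα16 and human TAAR1 · Compound dosing – one-point dosing at 3 µM (nominal) · Incubation – 17-24 h seeding, 75 min 37 °C dye, 30 min RT · Measured by – kinetic Fluo-8 calcium fluorescence · Control set – DMSO vehicle as 0%, PEA at EC100 as 100% · Repeats – single well for each compound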
# TAAR1 antagonist: human TAAR1 antagonists, primary screen, Fluo-8 calcium fluorescence, CHO RD-HGA16 cells; 360,000 compounds, 1.5% hits; antagonist; Trace amine-associated receptor 1 (Homo sapiens), Q96RJ0; inhibition, % at 3 µM;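 active = inhibition above a per-plate cutoff, the mean inhibition of test compounds on that plate plus 3 SD, cut at about 49% in these data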;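 note: 0% = DMSO plus EC80 beta-PEA response and 100% = DMSO alone without agonist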
#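 Test system: CHO RD-HGA16 cells bearing hTAAR1 | Reagent: β-PEA, EC80 | Compound dosing: 3 µM, single point | Schedule: Dye loading 75 min at 37 °C, then 30 min room temperature | Signal: Calcium fluorescence with Fluo-8 | Evaluation: Percent inhibition of PEA-evoked calcium signal, max/basal emission ratio | Control set: DMSO-only wells and EC80 β-PEA-stimulated wells | Repeats: Singlicate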
# OX1R antag-1: antagonists of human orexin 1 receptor (OX1R); Orexin/Hypocretin receptor type 1 (Homo sapiens), O43613; OX1R-expressing cells, FRET antagonist read-out; inhibition, % at 6.6 µM; 330,000 compounds, 1.8% hits; in the data active = inhibition mostly above about 38%, no sharp cut-off; inactive = mostly below about 40%;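 note: 0% = agonist challenge alone and 100% = reference antagonist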
# Target sequence (O43613 whole entry, looked up): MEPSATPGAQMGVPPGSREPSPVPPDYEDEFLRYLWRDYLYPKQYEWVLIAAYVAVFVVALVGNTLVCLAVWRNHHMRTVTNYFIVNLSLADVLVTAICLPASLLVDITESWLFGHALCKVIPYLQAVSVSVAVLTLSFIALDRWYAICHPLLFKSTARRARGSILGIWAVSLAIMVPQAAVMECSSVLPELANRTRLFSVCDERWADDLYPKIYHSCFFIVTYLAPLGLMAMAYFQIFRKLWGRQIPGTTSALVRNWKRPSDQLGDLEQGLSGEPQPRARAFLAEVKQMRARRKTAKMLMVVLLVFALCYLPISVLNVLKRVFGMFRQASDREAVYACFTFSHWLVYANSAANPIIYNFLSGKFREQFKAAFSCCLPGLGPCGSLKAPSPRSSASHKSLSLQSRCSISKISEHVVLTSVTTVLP
# OX1R antag-2: OX1R (HCRTR1) antagonists, primary screen, fluorescence, CHO/OX1R cells, Fluo-8 calcium, orexin A | AID 434989, 2010 | inhibition, % at 5 µM | Fluo-8 calcium fluorescence | Orexin/Hypocretin receptor type 1 (Homo sapiens), O43613 | 330,000 compounds, 0.43% hits;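 active = inhibition above its plate's threshold, mean inhibition of all tested compounds on the plate plus 3 SD, cut at about 37% in these data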;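 note: 0% = orexin A challenge wells and 100% = SB-334867-A antagonist wells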
# CHO parental Ca: ATP-evoked calcium signal inhibitors, parental CHO, primary screen, counter-screen for OX1R antagonist project, cell-based, fluorescence, Fluo-8 calcium dye | AID 463079, 2010 | 330,000 compounds, 0.63% hits | parental CHO-K1, ATP-induced calcium, Fluo-8 fluorescence | inhibition, % at 5.6 µM;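 active = inhibition above that plate's mean sample inhibition plus 3 SD, cut at about 26% in these data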;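 note: 0% = ATP-challenged DMSO wells and 100% = DMSO wells without ATP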
#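 Measured by: calcium-sensitive Fluo-8 fluorescence / Test system: CHO parental line / Controls: ATP-challenged DMSO wells low, unchallenged DMSO wells high / Measure: % inhibition / Compound: single nominal dose of 5.6 µM per compound / Replicates: single well per compound, no replicates / Reagent: ATP as calcium-mobilizing challenge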
# OX1R Fluo8 conf: OX1R (HCRTR1) antagonists, confirmation, fluorescence, CHO/OX1R cells, Fluo-8 calcium, orexin A; 1,100 compounds, 38% hits; inhibition, % at 5 µM; orexin A calcium Fluo-8 fluorescence; AID 492963, 2010; shares compounds with OX1R antag-2; in the data active = inhibition above about 29%;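 note: 0% = agonist challenge alone and 100% = reference antagonist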
# CHO Ca counter: ATP-evoked calcium inhibition in parental CHO, counter-screen for OX1R antagonist project, cell-based, fluorescence, CHO-K1, triplicate | shares compounds with OX1R antag-2 | ATP-induced calcium, Fluo-8 fluorescence | inhibition, % at 5.6 µM | 1,100 compounds, 9.3% hits | AID 492965, 2010;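 active = inhibition above a per-plate limit, the mean inhibition of that plate's test compounds plus 3 SD, cut at about 25% in these data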;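 note: 0% = ATP challenge with DMSO and 100% = DMSO without ATP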
# OX1R HTRF confirm: OX1R (HCRTR1) antagonists, confirmation, cell-based, HTRF; shares compounds with OX1R antag-1; OX1R-expressing cells, HTRF antagonist assay; inhibition, % at 6.6 µM; 1,800 compounds, 49% hits; in the data active = inhibition above about 55%;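 note: CHO cells expressing OX1R stimulated with orexin A at about EC80; 0% = agonist challenge alone and 100% = reference antagonist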
# CHO-K1 HTRF cnt: signal inhibition in parental CHO-K1 cells, counter-screen for OX1R antagonist project, cell-based, HTRF | shares compounds with OX1R antag-1 | HTRF counterscreen | inhibition, % at 6.6 µM | 1,800 compounds, 48% hits | AID 493232, 2011; in the data active = inhibition above about 17%;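 note: 0% = agonist challenge with vehicle and 100% = vehicle alone without agonist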
# * marks the source's active call; other numbers are inactive results; . = no result given.
SMILES,TAAR1 ag,TAAR1 antagonist,OX1R antag-1,OX1R antag-2,CHO parental Ca,OX1R Fluo8 conf,CHO Ca counter,OX1R HTRF confirm,CHO-K1 HTRF cnt
OCC[C@H]1C[C@@H](O)[C@H](O)[C@@]2(CCCO2)O1,12,-8,-1,10,-8,.,.,.,.
CCCCn1c(N)c(Sc2ccccc2)c(=O)[nH]c1=O,4,11,5,5,-6,.,.,.,.
O=C(/C=C(\Nc1cccc(Cl)c1)c1ccccc1)c1ccccc1,4,-19,.,.,.,.,.,.,.
CCc1ccc(C(=O)NCc2ccc(Cl)cc2Cl)cc1,-1,-11,10,-30,-18,.,.,.,.
COC(=O)C1=C(C)N(C)C(=NCC2CC2)NC1c1ccc(F)cc1 (stereo not drawn),0,-1,.,.,.,.,.,.,.
COc1ccc(/C=c2\s/c(=C/C(=O)c3ccc(C)cc3)[nH]c2=O)c(OC)c1,12,44,79*,47*,9,28,2,93*,10
O=C1NCCOC(=O)[C@@H](Cc2ccc(F)cc2)CC/C=C/C[C@H]1CC(=O)N(CCO)Cc1ccccc1,1,-7,-1,1,-12,.,.,.,.
COc1ccccc1C(=O)NCCc1c(C)[nH]c2c(C)ccc(F)c12,35,13,50*,26,12,2,-22,32,-4
Cn1c2ccccc2c2cc(/C=N/NC(=O)c3ccccc3F)ccc21,0,15,102*,32,-17,23,-9,94*,8
COc1ccccc1N(CC(=O)NCCC1=CCCCC1)S(=O)(=O)c1ccccc1,6,-3,85*,63*,-34,45*,-20,87*,0
COc1ccc(C(=O)O)cc1S(=O)(=O)Nc1ccc2cn[nH]c2c1,2,1,11,-12,-9,.,.,.,.
COc1ccc(N(CC(=O)Nc2cccc(N(C)S(C)(=O)=O)c2)S(=O)(=O)c2ccccc2)cc1Cl,7,27,68,59*,-6,56*,-3,.,.
COc1ccc(-c2cc(-c3ccc(OC)c(OC)c3)n[nH]2)c(O)c1,7,11,40,35,19,4,-11,.,.
Cc1nn(Cc2c(F)c(F)c(F)c(F)c2F)c(C)c1NC(=O)c1ccc(COc2cc(Cl)ccc2Cl)cc1,14,25,6,-11,-16,.,.,.,.
COCCNC(=O)C(c1ccc(C)cc1)N(Cc1ccccc1)C(=O)CCC(=O)Nc1ccccn1 (stereo not drawn),5,-5,72*,32,-21,40*,-10,88*,1
O=C(N/N=C/c1c[nH]c2ccccc12)c1ccc(Br)cc1,2,0,4,-10,-6,.,.,.,.
O=C1c2cccc(-c3ccc(C(F)(F)F)cc3)c2C2CC=CCN12 (stereo not drawn),0,-11,.,.,.,.,.,.,.
Cc1ccn2cc(C(=O)Nc3ccc4c(c3)OCCO4)nc2c1,3,-16,88*,40,-24,10,-1,74*,9
O=C(CNC(=O)c1ccc(F)cc1)N/N=C/c1cc(Br)ccc1OCc1ccccc1,14,28,1,-19,-16,.,.,.,.
COc1ccc(CCC(=O)OCC(=O)NCc2ccc(OC)c(OC)c2)cc1OC,4,-3,11,-6,3,.,.,.,.
COCCN(Cc1nc2ccccc2c(=O)[nH]1)C(=O)COc1c(C)cc(Cl)cc1C,7,10,58*,39*,-21,18,-16,70*,-1
CCN(CC(=O)Nc1cccc(S(=O)(=O)N(C)c2ccccc2)c1)Cc1ccccc1,3,16,28*,77*,15,19,-9,54,3
Cc1ccc(C(=O)Nc2cc(Cl)ccc2OC(=O)c2ccc(C)cc2)cc1,-1,-7,25,6,20,.,.,.,.
Cc1ccc(-c2cc(C(=O)N3CCN(c4ccc(F)cc4)CC3)c3ccccc3n2)o1,19,46,25,-23,-14,.,.,.,.
CCc1cc2c(nc1CC)CCCN2C,4,-3,.,.,.,.,.,.,.
SMILES,TAAR1 ag,TAAR1 antagonist,OX1R antag-1,OX1R antag-2,CHO parental Ca,OX1R Fluo8 conf,CHO Ca counter,OX1R HTRF confirm,CHO-K1 HTRF cnt
COc1ccc(N(CC(=O)NCCc2ccc(C)cc2)S(=O)(=O)c2c(C)noc2C)cc1,-1,-1,55*,27,-4,34*,-20,84*,4
COc1ccc(OCC(=O)Nc2cccc3cccnc23)cc1,-1,16,87*,28,-24,4,-4,33,4
COC(=O)c1cc2c(c3c4cc(C)ccc4n(S(=O)(=O)c4ccc(C)cc4)c13)C(=O)N(C)C2,-2,-33,.,.,.,.,.,.,.
CCOC(=O)C1CCN(c2cc3c(cc2NC(=O)c2ccccc2OCC)n(C)c(=O)n3C)CC1,6,34,35*,34,-14,-3,-13,20,-4
COc1cc(/C=N/NC(=O)c2cc(-c3cccc(Br)c3)nc3ccccc23)cc(OC)c1O,9,27,67*,37,-14,29*,-10,78*,3
COc1ccccc1CNC(=S)NCc1ccc(F)cc1,2,-2,18,-2,-14,.,.,.,.
CCn1c2ccccc2c2cc(N=C3SC(CC(=O)Nc4ccccc4OC)C(=O)N3CCOC)ccc21 (stereo not drawn),0,4,77*,58*,-4,52*,-13,83*,2
CCOC(=O)c1ccc(-n2c(O)c(/C=N/NC(=O)C3COc4ccccc4O3)c3ccccc3c2=O)cc1 (stereo not drawn),5,19,29,-39,-19,.,.,.,.
Cc1ccc(-n2c(=O)c(C#N)cc3c(=O)n4ccccc4nc32)cc1,-1,1,34,-14,-3,.,.,.,.
O=c1c2cnn(-c3ccccc3)c2nc(-c2cccs2)n1-c1cccc(Cl)c1,-1,-29,17,-24,-22,.,.,.,.
Cc1c(NS(=O)(=O)c2cccc(C(=O)OCC(=O)N(C)C3CCCCC3)c2)c(=O)n(-c2ccccc2)n1C,1,2,98*,37*,-16,58*,-11,90*,-1
CCn1c(N)c(C(=O)Nc2ccccc2C(=O)OC)sc1=S,5,14,83*,43,-10,42*,-13,86*,7
COC(=O)c1ccccc1NC(=O)CSc1nc(O)cc(=O)n1C1CCCC1,1,-3,78*,31,-8,50*,-13,88*,4
